# Compound activity from PubChem.
# GalR3 antagonist – antagonists of human GalR3; HEK293 GalR3-CNG cAMP membrane potential fluorescence; galR3 body fused to GalR1 C-terminus; inhibition, % at 3 µM; 360,000 tested, 0.44% active;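 active = inhibition above the screen-wide average plus 3 SD, cut at about 13% in these data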;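 note: forskolin and galanin both at EC90 stimulate the cells; cAMP rise reported by CNG channel membrane potential dye signal; 0% = forskolin plus galanin with DMSO and 100% = forskolin alone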
# MC4R antagonist – antagonists of human melanocortin 4 receptor (MC4R); P32245; MC4R-expressing cells, MTII-stimulated cAMP, LANCE TR-FRET; inhibition, % at 6.5 µM; 360,000 tested, 0.48% active; AID 540295;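 active = inhibition above its plate's cutoff, the mean of tested wells on that plate plus 3 SD, cut at about 29% in these data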;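 note: 0% = Melanotan II alone and 100% = Melanotan II plus saturating MCL0020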
#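 Material: U2OS-MC4R stable cell line | Reagent: Melanotan II challenge after compound preincubation | Doses: One concentration, 6.5 µM nominal | Incubation: 30-min compound preincubation, 1-h Melanotan II challenge, 1-h detection, room temperature | Signal: TR-FRET cAMP assay | Replicates: One well per compound, no replicates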
# TAG inh – reduces triacylglycerol accumulation in H9c2 cells; inhibition, % at 12.5 µM; Nile Red lipid (TAG) fluorescence; cells loaded with 200 µM oleic acid; 230,000 tested, 0.66% active;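 active = pattern-corrected inhibition of lipid staining of at least 50% with the nuclear-stain viability signal not falling by more than 50%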;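 note: 0% = DMSO wells and 100% = triacsin C control wells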
# MC4R ag barr – agonists of human melanocortin 4 receptor (MC4R) beta-arrestin | AID 540308 | U2OS MC4R beta-arrestin complementation, luminescence; percent of melanotan II response, DMSO zero | 360,000 tested, 0.98% active | activation, % at 8.9 µM | P32245;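 active = activation above a per-plate cutoff, the mean activation of sample wells on that plate plus 3 SD, cut at about 8% in these data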
# Calb FLC – C. albicans growth modulation with fluconazole. AID 1979. growth inhibition, % (no concentration beside the values). C. albicans CaCi-2 + fluconazole, Alamar Blue growth, 48 h. 300,000 tested, 0.57% active;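 active = growth inhibition above about 58% in most replicates, limit read from the data, passing the limit was not always enough; inconclusive = exactly half the replicates above a set limit; inactive = most replicates below a set limit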;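 note: all wells also contain fluconazole at 8 µg/ml as a sub-toxic cotreatment; 0% = median of DMSO wells and 100% = median of geldanamycin control wells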
# Efflux pump inh – inhibitors of Candida antifungal efflux pumps expressed in yeast; S. cerevisiae Candida pump triplex, Nile Red efflux; inhibition, % at 10 µM; 330,000 tested, 0.44% active;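 active = plate passing quality check with inhibition over a set limit, or well fluorescence over plate mean plus 4 SD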;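 note: Nile Red retained in pooled yeast measured as flow cytometry median fluorescence; 0% = buffer negative control and 100% = Enniatin B positive control; higher means more Nile Red kept so more efflux inhibition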
# MC4R barr ag – human MC4R beta-arrestin agonism confirmation; shares compounds with MC4R ag barr; U2OS MC4R beta-arrestin recruitment, luminescence; scaled DMSO 0%, Melanotan II 100%; activation, % at 8.9 µM; 2,400 tested, 31% active; AID 602192;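 active = mean activation across replicates above the hit cutoff set in the earlier primary screen, cut at about 8% in these data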
# MOR-DOR barr ag – OPRM1-OPRD1 heterodimer agonism counter-screen; shares compounds with MC4R ag barr; U2OS PathHunter beta-arrestin, beta-gal luminescence; percent of deltorphin B response, DMSO zero; 2,400 tested, 5.8% active; activation, % at 9.2 µM;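 active = mean activation across replicates exceeds the hit threshold derived in the earlier primary screen, cut at about 18% in these data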;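 note: 100% = deltorphin B at 0.9 µM final and 0% = DMSO alone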
# Target sequence (P35372 whole entry, looked up): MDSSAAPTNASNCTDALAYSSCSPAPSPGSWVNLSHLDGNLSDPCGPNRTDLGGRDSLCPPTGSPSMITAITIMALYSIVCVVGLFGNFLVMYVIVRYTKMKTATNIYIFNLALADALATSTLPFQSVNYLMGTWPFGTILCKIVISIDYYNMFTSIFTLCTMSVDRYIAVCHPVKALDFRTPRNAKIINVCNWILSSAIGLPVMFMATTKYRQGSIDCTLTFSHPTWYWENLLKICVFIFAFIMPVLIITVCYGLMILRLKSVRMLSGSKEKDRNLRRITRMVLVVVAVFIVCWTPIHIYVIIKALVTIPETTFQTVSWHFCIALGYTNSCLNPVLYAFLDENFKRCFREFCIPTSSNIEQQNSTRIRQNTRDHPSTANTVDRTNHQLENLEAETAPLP
# Target sequence (P41143 whole entry, looked up): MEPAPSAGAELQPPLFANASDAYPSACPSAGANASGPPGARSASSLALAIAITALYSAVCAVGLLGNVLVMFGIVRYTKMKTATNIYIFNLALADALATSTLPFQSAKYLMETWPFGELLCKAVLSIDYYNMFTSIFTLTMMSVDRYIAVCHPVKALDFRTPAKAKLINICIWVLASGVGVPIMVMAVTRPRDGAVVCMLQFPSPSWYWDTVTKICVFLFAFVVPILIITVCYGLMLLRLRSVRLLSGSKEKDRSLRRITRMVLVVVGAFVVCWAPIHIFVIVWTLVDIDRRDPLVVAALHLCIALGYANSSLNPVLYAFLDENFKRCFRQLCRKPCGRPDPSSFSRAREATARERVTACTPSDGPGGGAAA
# The depositor's hits bear a star; ? = inconclusive; nt = no result given. An excerpt weighted towards active compounds, which were near 2.9% of everything screened.
SMILES,GalR3 antagonist,MC4R antagonist,TAG inh,MC4R ag barr,Calb FLC,Efflux pump inh,MC4R barr ag,MOR-DOR barr ag
O=C(Nc1ccc(OC(F)(F)F)cc1)C1CCCN(C(=O)c2ccc(Cl)cc2)C1 (stereo not given),-6,-5,-8,0,nt,0,nt,nt
COc1cccc(NCc2cc3c(C(C)(C)C)nn(-c4ccccc4)c3[nH]c2=O)c1,-5,4,nt,13*,?,0,0,7
CSc1nc2sc3c(c2c(=O)n1C)CCCC3,2,1,nt,0,-8,0,nt,nt
O=C(c1ccccc1NS(=O)(=O)c1cccc(C(F)(F)F)c1)N1CCc2ccccc21,-4,16,nt,10*,12,0,1,6
COc1ccc(-c2cc(C(=O)Nc3c(C)nn(Cc4ccccc4Cl)c3C)no2)cc1,-5,-4,nt,13*,-1,0,11*,4
O=C(Nc1ccc2nn(-c3ccccc3)nc2c1)c1ccc(Br)o1,-1,8,nt,13*,10,0,17*,3
Nc1[nH]c(C(=O)c2ccccc2)c(-c2ccc(Cl)cc2)c1C(=O)NCc1ccccc1,1,nt,nt,nt,nt,nt,nt,nt
CC(CNC(=O)[C@@H](Cc1ccccc1)NC(=O)[C@H]1O[C@@H](n2ccc(=O)[nH]c2=O)[C@H](O)[C@@H]1O)c1ccccc1 (stereo not given in full),-3,nt,nt,nt,nt,nt,nt,nt
Cc1cc(Cl)c(S(=O)(=O)N2CCN(c3cccc(C)c3C)CC2)cc1OCC(N)=O,-4,13,nt,14*,60,0,4,6
COc1ccc(-c2cc(NC=O)c3ncc(-c4ccc(C(C)=O)cc4)n3c2)cc1OC,4,8,24,11*,nt,nt,9.0*,3
CN1OC[C@@H]2CN(C(=O)C(C)(C)C)[C@H](c3ccc(-c4cccnc4)cc3)C[C@@H]21,-4,nt,nt,nt,nt,nt,nt,nt
Cc1cccc(Cl)c1NC(=O)N(C)c1ccccc1,-3,nt,nt,nt,nt,nt,nt,nt
NC(=O)c1ccc(N=Nc2c(O)c3ccccc3[nH]c2=O)cc1,nt,nt,nt,nt,1,0,nt,nt
O=C(NCc1ccco1)Nc1cccc(-c2ccccc2)c1,-7,7,6,0,nt,nt,nt,nt
CCOc1ccccc1C(=O)NCC(=O)NCCSc1ccc(Br)cc1,-5,-2,-18,15*,nt,nt,2,5
COc1cc(-c2cc(NC=O)c3ncc(-c4ccccc4)n3c2)cc(OC)c1OC,-7,-25,5,13*,nt,nt,25*,2
COc1ccc2cc(-c3cc(C(=O)OCC(=O)Nc4c(C)n(C)n(-c5ccccc5)c4=O)c4ccccc4n3)ccc2c1,-5,0,nt,21*,-5,nt,5,3
CCc1ccc(-n2nc3ccc(NC(=O)c4ccc5c(c4)OCO5)cc3n2)cc1,-5,-13,21,11*,2,0,6,10
CCC(C)C(CO)NCCCn1cnc2c(OCc3ccccc3)ncnc21 (stereo not given),-3,6,-1,0,nt,nt,nt,nt
CCOC(=O)C(=CNc1ccc2c(c1)nnn2-c1ccc(Cl)cc1)C(=O)OCC,-10,11,nt,22*,37,0,23*,4
N/C(=N\c1nc2ccccc2o1)NC(=O)c1ccccc1,-7,15,-10,14*,-6,0,3,5
O=C1/C(=C/c2ccncc2)Oc2cc(OS(=O)(=O)c3ccccc3)ccc21,-6,1,-22,-2,-14,0,nt,nt
Cn1c(CNC(=O)c2ccc(Cl)cc2)nnc1SCC(=O)Nc1sc2c(c1C#N)CCCC2,-2,-1,6,17*,-24,0,1,4
CCOc1ccc(N(CC(=O)Nc2ccc(F)c(F)c2)S(=O)(=O)c2c(C)noc2C)cc1,-1,-1,-6,9.6*,-1,0,1,7
COc1cc(-c2cc(NC=O)c3ncc(-c4ccc(C(C)=O)cc4)n3c2)cc(OC)c1OC,-6,-1,2,26*,nt,nt,18*,2
SMILES,GalR3 antagonist,MC4R antagonist,TAG inh,MC4R ag barr,Calb FLC,Efflux pump inh,MC4R barr ag,MOR-DOR barr ag
O=C(N/N=C/c1ccc(OCc2ccc(F)cc2)cc1)c1ccccc1,-5,-1,8,5,-33,0,nt,nt
CNC(=O)/C(C#N)=C/c1ccc(-c2ccc(Cl)cc2)o1,-4,5,nt,14*,?,0,41*,13
Clc1ccc(-c2nnc(-c3cccc4ccccc34)o2)cc1,-2,0,-10,11*,nt,nt,3,2
Oc1cccc(C(=S)N2CCN(Cc3ccccc3)CC2)c1,-5,-2,17,-2,-5,0,nt,nt
CC1CCc2sc(C(=O)OCC(=O)NCc3ccc(F)cc3)cc2C1 (stereo not given),-3,-24,nt,13*,-8,0,2,4
Cc1ccc(C(=O)N/N=C\c2ccc(-c3ccc(Cl)c(Cl)c3)o2)cn1,-1,-7,5,11*,-6,0,8.4*,6
CC1(C(=O)NS(=O)(=O)c2cccc(C#N)c2)CCN1C(=O)Cc1cc(F)ccc1F (stereo not given),-5,3,7,-2,nt,nt,nt,nt
O=C(C[n+]1cc(-c2ccccc2)n2c1CCC2)N1c2ccccc2Sc2ccccc21,7,3,nt,1,-2,0,nt,nt
N=C(N)c1ccc(N=Nc2c(O)ccc3c2[nH]c2ccccc23)cc1,-4,0,26,10.0*,nt,nt,10*,17
O=C(NN=Cc1cc(Cl)ccc1[N+](=O)[O-])c1cccc2ccccc12,-4,-1,-9,11*,nt,nt,4,9
CCOc1ccc(N(CC(=O)Nc2ccc(C)cc2)S(=O)(=O)c2c(C)noc2C)cc1,-1,-2,14,1,-7,0,nt,nt
C=CCNc1nc(C(F)(F)F)nc2c1nnn2Cc1ccccc1Cl,-12,-8,nt,12*,3,0,3,6
Cc1[nH]c2ccccc2c1CC(=O)Nc1ccc(Nc2cccnc2)c(-c2ccc(-c3ccccc3)cc2F)c1,-7,nt,nt,nt,nt,nt,nt,nt
COC(=O)[C@]12C[C@H](CC(=O)NCc3cccc(C(F)(F)F)c3)C(=O)N(Cc3ccccc3)C1=C[C@H](C(C)(C)C)O[C@@H]2C,-6,nt,nt,nt,nt,nt,nt,nt
COc1ccc(-c2nn(-c3ccccc3)cc2/C=C2/SC(=S)N(CCC(=O)O)C2=O)cc1,-8,5,nt,2,2,0,nt,nt
Cc1ccc2nc(SCC(=O)c3c[nH]c4ccccc34)[nH]c2c1,2,-2,2,12*,6,0,5,4
